Publication PMC9435035 (ACS Omega, 2022)

Columns and labels:
[1] = body weight of STZ-induced diabetic rats; type: in vivo, Wistar albino rats; conditions: for body weight, day 1: day 1, in g (unit assumed); for body weight, day 7: day 7, in g (unit assumed); for body weight, day 14: day 14, in g (unit assumed); for body weight, day 21: day 21, in g (unit assumed); for body weight, day 28: day 28, in g (unit assumed)
Procedure, shortened: (§1)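 Male Wistar albino rats (170–200 g, 8–10 weeks), fasted overnight, given STZ 50 mg/kg i.p. in 0.1 M citrate buffer, then 10% glucose for 3 days. Tail-vein glucose by glucometer at 72 h; >250 mg/dL counted as diabetic. Body weight and blood glucose on days 1, 7, 14, 21 and 28. Means ± SEM, one-way ANOVA with Dunnett's test.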

[2] = system: streptozotocin-induced diabetic Wistar rats; assay: antidiabetic activity: blood glucose in STZ-induced diabetes; type: in vivo, Wistar albino rats
Procedure, shortened: as §1

α-glucosidase = α-glucosidase (Saccharomyces cerevisiae, UniProt P53341); assay: α-glucosidase inhibitory activity; type: biochemical; conditions: read-out: glucosidase inhibition IC50 ± SEM; mean ± SEM
Sequence of α-glucosidase (P53341 whole entry): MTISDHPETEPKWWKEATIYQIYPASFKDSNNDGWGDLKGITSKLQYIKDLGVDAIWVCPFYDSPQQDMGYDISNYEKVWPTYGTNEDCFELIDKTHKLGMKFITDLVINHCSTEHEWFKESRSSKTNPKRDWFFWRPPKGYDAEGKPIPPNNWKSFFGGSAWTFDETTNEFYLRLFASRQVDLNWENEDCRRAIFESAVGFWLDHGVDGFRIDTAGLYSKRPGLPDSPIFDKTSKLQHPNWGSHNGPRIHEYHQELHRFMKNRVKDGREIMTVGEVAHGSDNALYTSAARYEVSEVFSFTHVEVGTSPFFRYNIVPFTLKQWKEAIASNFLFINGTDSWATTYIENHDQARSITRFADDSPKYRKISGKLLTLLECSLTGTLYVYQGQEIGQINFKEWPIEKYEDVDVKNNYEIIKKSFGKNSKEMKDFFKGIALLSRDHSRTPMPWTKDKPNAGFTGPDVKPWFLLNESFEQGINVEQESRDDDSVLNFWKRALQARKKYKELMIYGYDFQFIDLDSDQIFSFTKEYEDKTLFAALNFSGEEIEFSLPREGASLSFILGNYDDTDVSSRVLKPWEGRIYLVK

[3] = system: streptozotocin-induced diabetic Wistar rats; assay: serum profile; type: in vivo, Wistar albino rats; conditions: STZ-diabetic rats; for (ALP) IU / (SGOT) IU / (SGPT) IU: serum
Procedure, shortened: (§2)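 STZ-diabetic Wistar rats (n = 8 per group) received test compound at 10 or 20 mg/kg p.o., or glibenclamide 500 μg/kg p.o., once daily for 28 days; controls received vehicle. On day 28, rats were anesthetised with pentobarbital sodium (35 mg/kg) and blood was drawn by cardiac puncture. Serum ALP, SGPT, SGOT, LDL, HDL, TG, total cholesterol, creatinine and insulin were measured. Means ± SEM, one-way ANOVA with Dunnett's test.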

[4] = system: streptozotocin-induced diabetic Wistar rats; assay: lipid profile in streptozotocin-induced diabetes; type: in vivo, Wistar albino rats; conditions: STZ-diabetic rats
Procedure, shortened: as §2

Balb/C mice = assay: acute toxicity study in mice; type: in vivo; conditions: for mortality: maximum oral dose of 2000 mg/kg (b.w.); for toxic effects (diarrhea, convulsions, lethargy, sleeping, salivation, tremor): oral up to 2000 mg/kg, observed daily for 2 weeks
Procedure, shortened: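 Two-phase modified Lorke protocol in Balb/C mice (20–25 g), four per group. Phase 1: control given Tween-80 (2%); other groups received oral test compound at 100, 500 or 1000 mg/kg. Phase 2: oral doses of 1250, 1500 and 2000 mg/kg. Animals observed for the first 24 h, then daily for 2 weeks for diarrhea, convulsions, lethargy, sleeping, salivation and tremors, with mortality monitored.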

[5] = system: overnight fasted normal rats; assay: oral glucose tolerance test; type: in vivo, Wistar albino rats; conditions: OGTT, glucose 3 g/kg oral
[6] = 10 mg/kg p.o. once daily, day 28
[7] = 20 mg/kg p.o. once daily, day 28, 20 mg/kg

## 1-Phenyl-3-(4-(4-(p-tolyl)-2,3-dihydrobenzo[b][1,5]thiazepin-2-yl)phenyl)prop-2-en-1-one [6B]
[1]; 10 mg/kg
  body weight, day 1: 190.0 ± 3.98
  body weight, day 7: 182.5 ± 4.19
  body weight, day 14: 187.1 ± 4.88
  body weight, day 21: 183.4 ± 4.60
  body weight, day 28: 180.9 ± 4.23
[1]; 20 mg/kg
  body weight, day 1: 194.1 ± 4.41
  body weight, day 7: 189.3 ± 4.61
  body weight, day 14: 190.3 ± 4.71
  body weight, day 21: 186.7 ± 3.96
  body weight, day 28: 184.3 ± 4.33
[2]; 10 mg/kg p.o. once daily
  blood glucose level, day 1: 381.40 ± 4.30 mg/dL
[2]; 10 mg/kg p.o. once daily, day 7, 10 mg/kg
  blood glucose level, day 7: 280.90 ± 4.66 mg/dL
[2]; 10 mg/kg p.o. once daily, day 14, 10 mg/kg
  blood glucose level, day 14: 205.31 ± 4.01 mg/dL
[2]; 10 mg/kg p.o. once daily, day 21, 10 mg/kg
  blood glucose level, day 21: 150.45 ± 4.92 mg/dL
[2]; [6]
  blood glucose level, day 28: 135.67 ± 3.89 mg/dL
[2]; 20 mg/kg p.o. once daily
  blood glucose level, day 1: 380.30 ± 4.78 mg/dL
[2]; 20 mg/kg p.o. once daily, day 7, 20 mg/kg
  blood glucose level, day 7: 228.44 ± 5.06 mg/dL
[2]; 20 mg/kg p.o. once daily, day 14, 20 mg/kg
  blood glucose level, day 14: 166.09 ± 4.46 mg/dL
[2]; 20 mg/kg p.o. once daily, day 21, 20 mg/kg
  blood glucose level, day 21: 129.71 ± 4.09 mg/dL
[2]; [7]
  blood glucose level, day 28: 111.81 ± 4.08 mg/dL
α-glucosidase
  IC50: 3.63 ± 0.36 µM
[3]; 10 mg/kg for 28 days
  insulin level: 0.658 ± 0.31 ng/mL
  serum creatinine: 0.82 ± 0.22 mg/dL
  (ALP) IU: 214.19 ± 4.11 IU
  (SGOT) IU: 25.81 ± 2.16 IU
  (SGPT) IU: 25.90 ± 2.11 IU
[3]; 20 mg/kg for 28 days
  insulin level: 0.667 ± 0.40 ng/mL
  serum creatinine: 0.75 ± 0.30 mg/dL
  (ALP) IU: 204.71 ± 4.13 IU
  (SGOT) IU: 22.31 ± 2.17 IU
  (SGPT) IU: 23.01 ± 2.11 IU
[4]; 10 mg/kg for 28 days
  LDL: 130.21 ± 3.99 mg/dL
  TG: 145.21 ± 4.98 mg/dL
  total CH: 151.07 ± 4.92 mg/dL
[4]; 10 mg/kg for 28 days, 10 mg/kg
  HDL: 44.89 ± 3.01 mg/dL
[4]; 20 mg/kg for 28 days
  LDL: 113.41 ± 4.71 mg/dL
  TG: 116.82 ± 4.41 mg/dL
  total CH: 137.11 ± 3.71 mg/dL
[4]; 20 mg/kg for 28 days, 20 mg/kg
  HDL: 52.07 ± 2.69 mg/dL
Balb/C mice
  mortality: no mortality
  toxic effects (diarrhea, convulsions, lethargy, sleeping, salivation, tremor): no toxic effects
[5]; dose 10 mg/kg
  blood glucose level, 0 min: 103.41 ± 4.05 mg/dL
  blood glucose level, 30 min: 125.39 ± 4.10 mg/dL
  blood glucose level, 60 min: 120.41 ± 4.81 mg/dL
  blood glucose level, 90 min: 112.61 ± 4.81 mg/dL
  blood glucose level, 120 min: 114.91 ± 4.59 mg/dL
[5]; dose 20 mg/kg
  blood glucose level, 0 min: 100.93 ± 4.11 mg/dL
  blood glucose level, 30 min: 119.91 ± 4.62 mg/dL
  blood glucose level, 60 min: 121.66 ± 4.31 mg/dL
  blood glucose level, 90 min: 111.22 ± 4.21 mg/dL
  blood glucose level, 120 min: 109.78 ± 5.01 mg/dL

## 4-(4-(p-Tolyl)-2,3-dihydrobenzo[b][1,5]thiazepin-2-yl)benzoic acid [7B]
[1]; 10 mg/kg
  body weight, day 1: 191.1 ± 4.07
  body weight, day 7: 188.2 ± 4.57
  body weight, day 14: 185.6 ± 4.90
  body weight, day 21: 184.1 ± 4.71
  body weight, day 28: 183.7 ± 4.32
[1]; 20 mg/kg
  body weight, day 1: 188.9 ± 4.67
  body weight, day 7: 190.8 ± 4.21
  body weight, day 14: 188.1 ± 4.62
  body weight, day 21: 185.2 ± 3.91
  body weight, day 28: 186.1 ± 4.58
[2]; 10 mg/kg p.o. once daily
  blood glucose level, day 1: 377.08 ± 5.01 mg/dL
[2]; 10 mg/kg p.o. once daily, day 7
  blood glucose level, day 7: 290.20 ± 4.93 mg/dL
[2]; 10 mg/kg p.o. once daily, day 14
  blood glucose level, day 14: 215.76 ± 5.03 mg/dL
[2]; 10 mg/kg p.o. once daily, day 21
  blood glucose level, day 21: 153.19 ± 4.66 mg/dL
[2]; [6]
  blood glucose level, day 28: 136.51 ± 5.19 mg/dL
[2]; 20 mg/kg p.o. once daily
  blood glucose level, day 1: 374.21 ± 4.12 mg/dL
[2]; 20 mg/kg p.o. once daily, day 7
  blood glucose level, day 7: 238.39 ± 5.11 mg/dL
[2]; 20 mg/kg p.o. once daily, day 14
  blood glucose level, day 14: 171.44 ± 4.98 mg/dL
[2]; 20 mg/kg p.o. once daily, day 21
  blood glucose level, day 21: 134.20 ± 5.03 mg/dL
[2]; [7]
  blood glucose level, day 28: 112.97 ± 4.56 mg/dL
α-glucosidase
  IC50: 3.96 ± 0.42 µM
[3]; 10 mg/kg for 28 days
  insulin level: 0.621 ± 0.37 ng/mL
[3]; 10 mg/kg for 28 days, 10 mg/kg
  serum creatinine: 0.85 ± 0.37 mg/dL
  (ALP) IU: 217.14 ± 4.61 IU
  (SGOT) IU: 26.71 ± 1.91 IU
  (SGPT) IU: 27.07 ± 2.77 IU
[3]; 20 mg/kg for 28 days
  insulin level: 0.639 ± 0.29 ng/mL
[3]; 20 mg/kg for 28 days, 20 mg/kg
  serum creatinine: 0.79 ± 0.31 mg/dL
  (ALP) IU: 209.01 ± 4.29 IU
  (SGOT) IU: 23.08 ± 2.11 IU
  (SGPT) IU: 23.91 ± 2.21 IU
Balb/C mice
  mortality: no mortality
  toxic effects (diarrhea, convulsions, lethargy, sleeping, salivation, tremor): no toxic effects
[5]; dose 10 mg/kg
  blood glucose level, 0 min: 104.01 ± 4.97 mg/dL
  blood glucose level, 30 min: 120.71 ± 5.01 mg/dL
  blood glucose level, 60 min: 120.90 ± 4.54 mg/dL
  blood glucose level, 90 min: 116.52 ± 4.11 mg/dL
  blood glucose level, 120 min: 109.25 ± 4.91 mg/dL
[5]; dose 20 mg/kg
  blood glucose level, 0 min: 103.88 ± 4.04 mg/dL
  blood glucose level, 30 min: 117.41 ± 4.70 mg/dL
  blood glucose level, 60 min: 114.22 ± 4.97 mg/dL
  blood glucose level, 90 min: 117.01 ± 4.66 mg/dL
  blood glucose level, 120 min: 108.91 ± 4.87 mg/dL
